Test results reported in ChEMBL document CHEMBL4680093 (J Med Chem, 2016).
The source made the active and inactive calls. The calls are words filed in the database; no cut-off is given here.

How the values were obtained:
[1] = In-vivo inhibition of 11beta-HSD1 activity in C57BL/6 mouse liver assessed as reduction in cortisone to-cortisol conversion at 10 mg/kg, po measured after 2 hrs by ELISA; type: functional; conditions: C57BL/6, Liver
[2] = Metabolic stability in mouse liver microsomes assessed as compound remaining after 30 mins; type: ADME, Microsome; conditions: read-out: Stabilty
[3] = In-vivo inhibition of 11beta-HSD1 activity in C57BL/6 mouse epididymal fat assessed as reduction in cortisone to-cortisol conversion at 10 mg/kg, po measured after 2 hrs by ELISA; type: functional; conditions: C57BL/6, Epididymal fat pad
Outline: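 Male C57BL/6 mice dosed orally once at 3, 10 or 30 mg/kg in sterile water containing 0.5% methylcellulose and 1% Tween80, then sacrificed at 2 or 6 h. Liver and epididymal fat pads incubated ex vivo in culture medium containing cortisone. Cortisol formed was measured by ELISA and reported as % inhibition versus vehicle.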

[4] = Reduction in HOMA-IR in patient with type 2 diabetes exhibiting inadequate glycemic control with metformin alone dosed for 12 weeks during phase 2 trial; type: functional, Homo sapiens; parameters: scale not given: the % may be the effect or the level left
[5] = Reduction in HbA1c in patient with type 2 diabetes exhibiting inadequate glycemic control with metformin alone dosed for 12 weeks during phase 2 trial; type: functional, Homo sapiens; parameters: scale not given: the % may be the effect or the level left
[6] = Reduction in fasting plasma glucose in patient with type 2 diabetes exhibiting inadequate glycemic control with metformin alone dosed for 12 weeks during phase 2 trial; type: functional, Homo sapiens
[7] = target: Cytochrome P450 2C9 (Homo sapiens, UniProt P11712); experiment: Inhibition of CYP2C9 in pooled human liver microsomes using diclofenac as substrate in presence of NADPH incubated for 10 mins by LC-MS/MS analysis
[8] = target: Cytochrome P450 2C19 (Homo sapiens, UniProt P33261); experiment: Inhibition of CYP2C19 in pooled human liver microsomes using mephenytoin as substrate in presence of NADPH incubated for 10 mins by LC-MS/MS analysis
[9] = target: Cytochrome P450 3A4 (Homo sapiens, UniProt P08684); experiment: Inhibition of CYP3A4 in pooled human liver microsomes using midazolam as substrate in presence of NADPH incubated for 10 mins by LC-MS/MS analysis
[10] = target: T1, Cytochrome P450 1A2 (Homo sapiens, UniProt P05177); experiment: Inhibition of CYP1A2 in pooled human liver microsomes using phenacetin as substrate in presence of NADPH incubated for 10 mins by LC-MS/MS analysis
T1 sequence (P05177 whole entry): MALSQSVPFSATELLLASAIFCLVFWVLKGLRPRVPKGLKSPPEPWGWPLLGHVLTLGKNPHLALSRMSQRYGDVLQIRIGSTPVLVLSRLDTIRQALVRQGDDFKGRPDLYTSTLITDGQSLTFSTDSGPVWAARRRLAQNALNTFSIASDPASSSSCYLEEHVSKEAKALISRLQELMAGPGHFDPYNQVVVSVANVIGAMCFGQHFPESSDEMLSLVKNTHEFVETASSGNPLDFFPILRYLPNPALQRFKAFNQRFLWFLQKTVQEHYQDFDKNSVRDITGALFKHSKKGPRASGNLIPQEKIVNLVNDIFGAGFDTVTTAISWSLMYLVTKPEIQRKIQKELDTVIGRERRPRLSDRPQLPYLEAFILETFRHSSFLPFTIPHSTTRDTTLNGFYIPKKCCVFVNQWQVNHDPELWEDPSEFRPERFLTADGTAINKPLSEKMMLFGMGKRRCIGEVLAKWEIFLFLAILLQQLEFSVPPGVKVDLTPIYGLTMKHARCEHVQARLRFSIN

[11] = target: Cytochrome P450 2D6 (Homo sapiens, UniProt P10635); experiment: Inhibition of CYP2D6 in pooled human liver microsomes using dextromethorphan as substrate in presence of NADPH incubated for 10 mins by LC-MS/MS analysis
[12] = target: 11-beta-hydroxysteroid dehydrogenase 1 (Homo sapiens, UniProt P28845); experiment: Inhibition of human 11beta-HSD1 expressed in HEK293 cells using cortisone by ELISA
[13] = target: T2, Nuclear receptor subfamily 1 group I member 2 (Homo sapiens, UniProt O75469); experiment: Activation of PXR (unknown origin) at 10 uM relative to rifampicin; type: ADME
T2 sequence (O75469 whole entry): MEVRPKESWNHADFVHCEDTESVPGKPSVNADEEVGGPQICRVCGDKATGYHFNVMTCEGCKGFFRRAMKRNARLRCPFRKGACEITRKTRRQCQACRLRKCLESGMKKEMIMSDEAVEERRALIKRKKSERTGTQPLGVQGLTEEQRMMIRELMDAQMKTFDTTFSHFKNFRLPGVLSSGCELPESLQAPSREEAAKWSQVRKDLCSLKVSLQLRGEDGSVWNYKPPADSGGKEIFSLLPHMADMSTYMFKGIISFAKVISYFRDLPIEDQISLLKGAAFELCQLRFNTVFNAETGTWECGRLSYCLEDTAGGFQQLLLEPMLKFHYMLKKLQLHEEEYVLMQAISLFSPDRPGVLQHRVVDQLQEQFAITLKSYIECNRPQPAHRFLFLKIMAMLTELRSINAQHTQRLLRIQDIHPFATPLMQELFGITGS

[14] = test system: Mus musculus; experiment: Improvement in lipid profile in C57BL/6-Lep^ob (ob/ob) mouse assessed as total cholesterol level at 300 mg/kg, po dosed once daily for 25 days (reference value: 286.6 +/- 6.3 mg/dl); type: functional; conditions: time 25 day
[15] = test system: Mus musculus; experiment: Reduction in nonfasting blood glucose level in C57BL/6-Lep^ob (ob/ob) mouse at 300 mg/kg, po dosed once daily for 25 days relative to control; type: functional, organism-based; conditions: time 25.0 day
Outline: (§1)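 Eight-week-old male ob/ob mice were dosed orally once daily for 25 days with vehicle (sterile water, 0.5% methylcellulose, 1% Tween80), test compound 20 mg/kg, metformin 300 mg/kg, or the combination. Baseline postprandial glucose and HbA1c were checked from tail-vein blood. Changes in HbA1c and non-fasting blood glucose were expressed relative to the vehicle group.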

[16] = Reduction in HbA1c level in C57BL/6-Lep^ob (ob/ob) mouse at 300 mg/kg, po dosed once daily for 25 days relative to control; type: functional; parameters: scale not given: the % may be the effect or the level left; conditions: time 25 day; outline: as §1
[17] = test system: Mus musculus; experiment: Improvement in lipid profile in C57BL/6-Lep^ob (ob/ob) mouse assessed as LDL cholesterol level at 300 mg/kg, po dosed once daily for 25 days (reference value: 30.3 +/- 0.8 mg/dl); type: functional; conditions: time 25 day
[18] = test system: Mus musculus; experiment: Improvement in lipid profile in C57BL/6-Lep^ob (ob/ob) mouse assessed as triglyceride level at 300 mg/kg, po dosed once daily for 25 days (reference value: 90.9 +/- 5.5 mg/dl); type: functional; conditions: time 25 day

Sequence of Cytochrome P450 2C9 (P11712 whole entry): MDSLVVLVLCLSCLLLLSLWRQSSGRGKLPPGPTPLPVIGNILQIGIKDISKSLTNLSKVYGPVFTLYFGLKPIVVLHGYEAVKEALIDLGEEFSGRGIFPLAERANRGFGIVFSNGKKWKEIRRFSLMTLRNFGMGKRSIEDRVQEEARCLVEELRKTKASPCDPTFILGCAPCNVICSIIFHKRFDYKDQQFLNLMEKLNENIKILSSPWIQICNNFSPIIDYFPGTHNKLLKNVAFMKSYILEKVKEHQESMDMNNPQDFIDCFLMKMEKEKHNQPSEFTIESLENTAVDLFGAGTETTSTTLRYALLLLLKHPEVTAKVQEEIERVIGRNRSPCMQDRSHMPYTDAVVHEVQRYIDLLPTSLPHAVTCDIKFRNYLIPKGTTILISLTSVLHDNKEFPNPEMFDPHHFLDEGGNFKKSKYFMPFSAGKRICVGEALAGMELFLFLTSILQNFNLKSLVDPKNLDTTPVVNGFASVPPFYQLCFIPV
Sequence of Cytochrome P450 2C19 (P33261 whole entry): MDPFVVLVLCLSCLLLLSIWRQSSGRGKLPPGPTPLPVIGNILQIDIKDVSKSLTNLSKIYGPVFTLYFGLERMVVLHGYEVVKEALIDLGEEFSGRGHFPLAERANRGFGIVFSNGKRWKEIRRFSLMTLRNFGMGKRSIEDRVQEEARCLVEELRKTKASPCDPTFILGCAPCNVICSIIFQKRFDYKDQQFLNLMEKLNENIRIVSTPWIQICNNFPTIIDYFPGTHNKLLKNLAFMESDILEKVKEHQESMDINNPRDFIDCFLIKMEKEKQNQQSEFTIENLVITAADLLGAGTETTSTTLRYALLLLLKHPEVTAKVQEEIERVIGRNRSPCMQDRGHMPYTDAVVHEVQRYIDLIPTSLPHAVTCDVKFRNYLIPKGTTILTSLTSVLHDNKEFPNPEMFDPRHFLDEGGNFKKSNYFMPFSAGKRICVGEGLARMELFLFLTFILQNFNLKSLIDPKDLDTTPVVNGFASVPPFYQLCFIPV
Sequence of Cytochrome P450 2D6 (P10635 whole entry): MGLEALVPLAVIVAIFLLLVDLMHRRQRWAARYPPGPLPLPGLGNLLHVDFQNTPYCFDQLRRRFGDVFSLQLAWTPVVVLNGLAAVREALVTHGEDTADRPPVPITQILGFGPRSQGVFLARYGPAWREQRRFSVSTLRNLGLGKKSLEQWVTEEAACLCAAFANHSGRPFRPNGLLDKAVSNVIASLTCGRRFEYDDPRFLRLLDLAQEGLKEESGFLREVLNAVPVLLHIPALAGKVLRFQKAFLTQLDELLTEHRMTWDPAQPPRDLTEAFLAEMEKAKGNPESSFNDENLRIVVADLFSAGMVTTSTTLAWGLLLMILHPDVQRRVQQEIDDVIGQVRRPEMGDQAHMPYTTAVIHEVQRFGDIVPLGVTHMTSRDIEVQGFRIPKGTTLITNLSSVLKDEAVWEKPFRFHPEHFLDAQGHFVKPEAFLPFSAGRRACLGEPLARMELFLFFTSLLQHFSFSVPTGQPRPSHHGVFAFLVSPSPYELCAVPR
Sequence of Cytochrome P450 3A4 (P08684 whole entry): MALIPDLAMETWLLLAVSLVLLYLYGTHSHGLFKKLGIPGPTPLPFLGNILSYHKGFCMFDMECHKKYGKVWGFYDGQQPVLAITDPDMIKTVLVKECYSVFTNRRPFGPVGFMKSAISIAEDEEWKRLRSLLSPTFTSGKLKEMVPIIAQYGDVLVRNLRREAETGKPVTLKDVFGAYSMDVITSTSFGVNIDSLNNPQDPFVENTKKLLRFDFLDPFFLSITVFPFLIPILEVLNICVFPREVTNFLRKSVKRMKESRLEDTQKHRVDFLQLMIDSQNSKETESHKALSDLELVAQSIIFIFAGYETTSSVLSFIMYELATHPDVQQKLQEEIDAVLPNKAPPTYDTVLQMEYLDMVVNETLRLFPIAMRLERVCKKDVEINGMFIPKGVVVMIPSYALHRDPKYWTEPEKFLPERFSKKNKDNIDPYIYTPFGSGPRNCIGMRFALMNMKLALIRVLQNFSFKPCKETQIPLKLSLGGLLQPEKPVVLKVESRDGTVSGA
Sequence of 11-beta-hydroxysteroid dehydrogenase 1 (P28845 whole entry): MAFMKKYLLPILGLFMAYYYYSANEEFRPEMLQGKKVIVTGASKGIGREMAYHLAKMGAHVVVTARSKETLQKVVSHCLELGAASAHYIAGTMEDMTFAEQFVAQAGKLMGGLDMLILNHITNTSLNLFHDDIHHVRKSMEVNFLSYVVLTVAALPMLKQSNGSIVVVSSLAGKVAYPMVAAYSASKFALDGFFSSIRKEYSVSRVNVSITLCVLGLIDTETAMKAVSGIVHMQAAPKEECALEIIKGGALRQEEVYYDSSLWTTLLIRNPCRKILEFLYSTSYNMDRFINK

SMILES: C[C@@H]1CN(c2cc(F)c(S(C)(=O)=O)cc2F)CCN1c1nccc(C(=O)NC2C3CC4CC2CC(O)(C4)C3)n1 (stereo partly specified)
- inhibition in vivo at 10 mg/kg [1]: 80%
- remaining at 0.5 h [2]: 92%
- inhibition in vivo at 10 mg/kg [3]: 85%

SMILES: C[C@@H]1CN(c2ccc(C(C)(C)O)nc2)CCN1c1cccc(C(=O)NC2C3CC4CC2CC(O)(C4)C3)n1 (stereo partly specified)
- inhibition in vivo at 10 mg/kg [1]: 63%
- remaining at 0.5 h [2]: 76%
- inhibition in vivo at 10 mg/kg [3]: 87%

SMILES: O=C(NC1CCCCC1)[C@H]1CCCN(S(=O)(=O)c2cccc(Cl)c2)C1
- Activity [4]: 24%
- Activity [5]: 0.6%
- Activity [6]: 24 mg/dL

SMILES: C[C@@H]1CN(c2ccc(C(N)=O)nc2)CCN1c1cccc(C(=O)NC2C3CC4CC2CC(O)(C4)C3)n1 (stereo partly specified)
- remaining at 0.5 h [2]: 23%

SMILES: CNC(=O)c1ccc(N2CCN(c3cccc(C(=O)NC4C5CC6CC4CC(O)(C6)C5)n3)[C@H](C)C2)cc1 (stereo partly specified)
- inhibition in vivo at 10 mg/kg [1]: 0%
- remaining at 0.5 h [2]: 61%
- inhibition in vivo at 10 mg/kg [3]: 34%

SMILES: C[C@@H]1CN(c2ccc(S(C)(=O)=O)cc2)CCN1c1nccc(C(=O)NC2C3CC4CC2CC(O)(C4)C3)n1 (stereo partly specified)
- inhibition in vivo at 10 mg/kg [1]: 48%
- IC50 [7]: > 10 µM
- IC50 [8]: > 10 µM
- IC50 [9]: > 10 µM
- IC50 [10]: > 10 µM
- IC50 [11]: > 10 µM
- remaining at 0.5 h [2]: 92%
- inhibition in vivo at 10 mg/kg [3]: 81%

SMILES: C[C@@H]1CN(c2ccc(C#N)cc2)CCN1c1nccc(C(=O)NC2C3CC4CC2CC(O)(C4)C3)n1 (stereo partly specified)
- inhibition in vivo at 10 mg/kg [1]: 6%
- remaining at 0.5 h [2]: 86%
- inhibition in vivo at 10 mg/kg [3]: 12%

SMILES: C[C@@H]1CN(c2ccc(S(C)(=O)=O)cc2)CCN1c1cccc(C(=O)NC2C3CC4CC2CC(O)(C4)C3)n1 (stereo partly specified)
- inhibition in vivo at 10 mg/kg [1]: 70%
- IC50 [12]: 3.1 nM
- IC50 [7]: > 10 µM
- IC50 [8]: 3.7 µM
- IC50 [9]: 0.97 µM
- IC50 [10]: > 10 µM
- Activity [13]: 32.7%
- IC50 [11]: > 10 µM
- remaining at 0.5 h [2]: 97%
- inhibition in vivo at 10 mg/kg [3]: 86%

SMILES: C[C@@H]1CN(c2ccc(S(N)(=O)=O)cc2)CCN1c1cccc(C(=O)NC2C3CC4CC2CC(O)(C4)C3)n1 (stereo partly specified)
- inhibition in vivo at 10 mg/kg [1]: 0%
- remaining at 0.5 h [2]: 65%
- inhibition in vivo at 10 mg/kg [3]: 11%

SMILES: CCS(=O)(=O)c1ccc(N2CCN(c3nccc(C(=O)NC4C5CC6CC4CC(O)(C6)C5)n3)[C@H](C)C2)c(F)c1 (stereo partly specified)
- inhibition in vivo at 10 mg/kg [1]: 79%
- remaining at 0.5 h [2]: 91%
- inhibition in vivo at 10 mg/kg [3]: 82%

SMILES: CNS(=O)(=O)c1ccc(N2CCN(c3cccc(C(=O)NC4C5CC6CC4CC(O)(C6)C5)n3)[C@H](C)C2)cc1 (stereo partly specified)
- inhibition in vivo at 10 mg/kg [1]: 12%
- remaining at 0.5 h [2]: 83%
- inhibition in vivo at 10 mg/kg [3]: 33%

SMILES: C[C@@H]1CN(c2ccc(Cl)cc2)CCN1c1nccc(C(=O)NC2C3CC4CC2CC(O)(C4)C3)n1 (stereo partly specified)
- remaining at 0.5 h [2]: 78%

SMILES: C[C@@H]1CN(c2ccc(S(C)(=O)=O)cc2Cl)CCN1c1nccc(C(=O)NC2C3CC4CC2CC(O)(C4)C3)n1 (stereo partly specified)
- inhibition in vivo at 10 mg/kg [1]: 77%
- remaining at 0.5 h [2]: 96%
- inhibition in vivo at 10 mg/kg [3]: 82%

SMILES: CNC(=O)c1ccc(N2CCN(c3cccc(C(=O)NC4C5CC6CC4CC(O)(C6)C5)n3)[C@H](C)C2)cn1 (stereo partly specified)
- inhibition in vivo at 10 mg/kg [1]: 52%
- IC50 [7]: > 10 µM
- IC50 [8]: 0.7 µM
- IC50 [9]: > 10 µM
- IC50 [10]: > 10 µM
- IC50 [11]: > 10 µM
- remaining at 0.5 h [2]: 66%
- inhibition in vivo at 10 mg/kg [3]: 85%

SMILES: C[C@@H]1CN(c2ccc(C(F)(F)F)cc2)CCN1c1nccc(C(=O)NC2C3CC4CC2CC(O)(C4)C3)n1 (stereo partly specified)
- remaining at 0.5 h [2]: 90%

SMILES: C[C@@H]1CN(c2ccc(C(N)=O)cc2)CCN1c1cccc(C(=O)NC2C3CC4CC2CC(O)(C4)C3)n1 (stereo partly specified)
- inhibition in vivo at 10 mg/kg [1]: 0%
- remaining at 0.5 h [2]: 57%
- inhibition in vivo at 10 mg/kg [3]: 26%

SMILES: C[C@@H]1CN(c2c(F)cc(S(C)(=O)=O)cc2F)CCN1c1nccc(C(=O)NC2C3CC4CC2CC(O)(C4)C3)n1 (stereo partly specified)
- remaining at 0.5 h [2]: 95%

SMILES: C[C@@H]1CN(c2ccc(C(C)(C)O)cc2)CCN1c1nccc(C(=O)NC2C3CC4CC2CC(O)(C4)C3)n1 (stereo partly specified)
- inhibition in vivo at 10 mg/kg [1]: 32%
- remaining at 0.5 h [2]: 99%
- inhibition in vivo at 10 mg/kg [3]: 46%

SMILES: CN(C)C(=N)NC(=N)N [METFORMIN]
- Activity [14]: 252.6 mg/dL
- Activity [15]: inactive
- Activity [16]: 0.7%
- Activity [17]: 23.9 mg/dL
- Activity [18]: 99.9 mg/dL

SMILES: C[C@@H]1CN(c2ccc(C(C)(C)O)cc2F)CCN1c1nccc(C(=O)NC2C3CC4CC2CC(O)(C4)C3)n1 (stereo partly specified)
- inhibition in vivo at 10 mg/kg [1]: 43%
- remaining at 0.5 h [2]: 98%
- inhibition in vivo at 10 mg/kg [3]: 74%

SMILES: Cc1cc(S(C)(=O)=O)ccc1N1CCN(c2nccc(C(=O)NC3C4CC5CC3CC(O)(C5)C4)n2)[C@H](C)C1 (stereo partly specified)
- inhibition in vivo at 10 mg/kg [1]: 64%
- remaining at 0.5 h [2]: 90%
- inhibition in vivo at 10 mg/kg [3]: 77%

SMILES: C[C@@H]1CN(c2ccc(F)cc2)CCN1c1nccc(C(=O)NC2C3CC4CC2CC(O)(C4)C3)n1 (stereo partly specified)
- remaining at 0.5 h [2]: 82%

SMILES: C[C@@H]1CN(c2ccc(C(=O)O)cc2)CCN1c1cccc(C(=O)NC2C3CC4CC2CC(O)(C4)C3)n1 (stereo partly specified)
- remaining at 0.5 h [2]: 71%
